Compound activity from PubChem BioAssay.
Shown are actives, neighbours in structure and some others; about 1.5% of the full set was active somewhere.
Wnt act: activates Wnt/beta-catenin signaling in a reporter cell assay | 300,000 tested, 1.2% active | AID 743398 | activation, % at 9.35 µM | activator, plate reader; in the data active = activation above about 30%, passing the limit was not always enough; inconclusive = no clear call, values can overlap the other calls;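 note: 0% = neutral control wells and 100% = positive control wells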
PGC1a acetyl inh: modulators of PGC1a acetylation; U2OS PGC1a acetylation, AlphaScreen anti-acetyl-lysine; with virally co-expressed GCN5 acetyltransferase; inhibition, % at 15.6 µM; 350,000 tested, 0.17% active; AID 651687;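 active = every replicate shows inhibition of at least 40%; inconclusive = mean inhibition at least 40% but some replicate below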;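 note: 0% = neutral control wells and 100% = positive control wells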
Cneo AK release: Cryptococcus neoformans lysis via adenylate kinase release; lysis activity, % at 15 µM; 360,000 tested, 0.2% active; C. neoformans lysis, adenylate kinase release luminescence, 4 h; normalised: neutral wells 0, clomiphene wells 100;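 active = mean lysis activity across replicates of at least 80%, whatever share of replicates individually reach that level; inactive = mean lysis activity below 80%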
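Assay system: C. neoformans cells. Amount: yeast cell density of 5 × 10^6 cells/mL. Technique: AK luminescence. Buffer or medium: YPD. Times: static 4 h at 37 °C with compound, 1 h detection. Dosing: single-point compound dose. Read-out: lysis from increased AK signal.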
MITF act: activators of MITF-driven TRPM1 promoter activity in SK-MEL-5 cells; SK-MEL-5 TRPM1-promoter luciferase, 24 h; % of positive control, neutral wells = 0; activation, % at 12.5 µM; 300,000 tested, 0.75% active; AID 588334;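 active = mean activation of at least 80% with every replicate also reaching 80%; inconclusive = mean reaches 80% but some replicate falls short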;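 note: 0% = neutral control wells and 100% = parthenolide positive control wells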
Active calls of the source: *; ? = inconclusive; . = no result given.

SMILES | Wnt act | PGC1a acetyl inh | Cneo AK release | MITF act
CC(=O)Nc1cccc(OCCCNC(=O)c2ccc(C(C)(C)C)cc2)c1 | 31* | -7 | -3 | .
Cc1cc(/C=C\c2ccc3cc(N(C)C)ccc3[n+]2C)c(C)n1-c1ccccc1 | . | 68* | -6 | -100
C[C@H]1CN([C@@H](C)CO)S(=O)(=O)c2ccc(-c3cccnc3)cc2O[C@@H]1CN(C)C(=O)C1CCCCC1 | . | -1 | 0 | .
O=C(Nc1cccnc1Cl)c1cc(-c2ccco2)on1 | 59* | -5 | . | .
CNC(=O)C[C@H]1CC[C@@H]2[C@H](COc3ccc(NC(=O)Nc4cccc(Cl)c4)cc3C(=O)N2C)O1 | . | 8 | 2 | .
c1ccc(CSCc2cn3ccccc3n2)cc1 | 19 | 23 | 14 | 72
c1csc(CSc2nc3ccccc3s2)c1 | . | . | . | 98*
CCOC(=O)c1sc(NC(=O)c2sccc2C)cc1C | 59* | -5 | -11 | .
N/C(=N\OC(=O)CCCOc1ccc(Cl)cc1Cl)c1ccncc1 | -1 | 1 | -1 | -1
c1ccc2oc(-c3ccc4nc[nH]c4c3)nc2c1 | . | -3 | -11 | 98*
CO[C@H]1CN(C)C(=O)c2ccc(NC(=O)NC(C)C)cc2OC[C@@H](C)N(Cc2ccccc2)C[C@H]1C | . | 3 | -2 | .
CC(=O)N=C(N)Sc1nc2ccccc2[nH]1 | 61* | . | -7 | .
COc1cc(OC)cc(C(=O)NCC(=O)Nc2ccc(C)c(Cl)c2)c1 | 46* | . | 1 | 11
CO[C@H]1CN(C)C(=O)c2cc(NC(=O)C3CCC3)ccc2OC[C@@H](C)N(Cc2cccnc2)C[C@H]1C | . | 9 | -7 | .
COc1ccccc1N1CCN(c2ccc3ccccc3n2)CC1 | 23 | 2 | -6 | 108*
C[C@H](CO)N1C[C@H](C)[C@H](CN(C)Cc2ccc3c(c2)OCO3)Oc2ccc(NC(=O)CCN3CCOCC3)cc2C1=O | . | 1 | 1 | .
C[C@H](CO)N1C[C@H](C)[C@H](CN(C)C(=O)Nc2ccc3c(c2)OCO3)Oc2ncc(-c3ccc(F)cc3)cc2C1=O | . | -4 | 91* | .
C[C@@H]1CN([C@H](C)CO)C(=O)c2cc(-c3cncnc3)cnc2O[C@H]1CN(C)C(=O)CN1CCOCC1 | . | 6 | -2 | .
CCCC#Cc1ccc2c(c1)O[C@H](CN(C)Cc1ccncc1)[C@H](C)CN([C@H](C)CO)S2(=O)=O | . | -14 | -6 | .
O=[N+]([O-])c1ccccc1COc1ccc(Cl)c2cccnc12 | 41* | . | -3 | 6
CC1CN(Cc2ccccc2)c2nc3c(c(=O)[nH]c(=O)n3C)n2C1 (configuration not stated) | 34* | . | . | -1
N#C/C(=C\c1ccc([N+](=O)[O-])o1)c1nc2ccccc2[nH]1 | -15 | . | . | .
CCCC(=O)Nc1ccc2c(c1)C(=O)N(C)C[C@H](OC)[C@@H](C)CN(C(=O)CC)[C@@H](C)CO2 | . | 3 | . | .
CC(NC(=O)/C=C/c1ccc(Br)cc1)c1ccc(Cl)cc1 (configuration not stated) | -10 | -2 | 2 | 3
Cc1ccc(-c2cnn(-c3ccccc3)c2N)cc1 | 43* | 0 | -5 | 36
SMILES | Wnt act | PGC1a acetyl inh | Cneo AK release | MITF act
CC1CCCN(C(=O)CSc2nnc(-c3cccs3)o2)C1 (configuration not stated) | 13 | 4 | -1 | 89*
CN1CCN(c2ccc(NC(=O)c3ccc(-c4ccccc4F)o3)cc2)CC1 | 49* | . | -1 | 27
COc1ccccc1NC(=O)c1ccc2nsnc2c1 | 26 | . | 5 | 91*
C[C@@H]1CN([C@H](C)CO)C(=O)c2cc(NC(=O)NC3CCCCC3)ccc2O[C@@H](C)CCCCO[C@@H]1CN(C)C(=O)NC1CCCCC1 | . | 0 | -4 | .
O=C(C[C@@H]1CC[C@@H]2[C@H](COC[C@@H](O)CN2C(=O)c2cccnc2)O1)NCc1ccc(Cl)cc1 | . | -7 | -4 | .
CCOc1ccccc1OCC(=O)Nc1cc(C)on1 | 0 | -3 | 4 | 12
O=C(Nc1ccc(C(F)(F)F)cc1)N1[C@@H]2CNC[C@H]1C2c1ccc(/C=C/c2ccccc2)cc1 (some centres not stated) | . | 9 | . | .
Cc1cnc(C(=O)OCC(=O)c2c[nH]c3ccccc23)cn1 | 5 | . | 0 | -23
COc1ccc(/C=C2\SC(=O)N(CCNC(=O)CCS(=O)(=O)c3ccc(C)cc3)C2=O)cc1 | 33* | . | . | 55
C[C@H](CO)N1C[C@H](C)[C@H](CN(C)Cc2ccc(C(=O)Nc3ccccc3N)cc2)Oc2ccc(NS(=O)(=O)c3cccs3)cc2C1=O | . | 7 | 44 | .
COc1ccc(C(=O)C=Cc2cccs2)c(O)c1 | 48* | -3 | -3 | 69
Nc1c(-c2ccc(Cl)cc2)cnc2c(-c3ccccc3)cnn12 | 36* | -3 | -7 | 75
CCOc1cccc(C(=O)NC(=S)Nc2ccc3c(c2)OCCO3)c1 | -1 | . | -1 | 103*
C[C@@H]1CCCCO[C@H](CN(C)S(=O)(=O)c2cn(C)cn2)[C@@H](C)CN([C@@H](C)CO)C(=O)c2cc(NC(=O)CCCN(C)C)ccc2O1 | . | 22 | -6 | .
CCOC(=O)c1cnc2c(-c3ccccc3)cnn2c1C | 56* | . | . | 73
NNC(=O)CN1C(c2ccccc2)=Nc2ccc(Br)cc2C1c1ccccc1 (configuration not stated) | 3 | . | . | -1
Cc1noc(C)c1NC(=O)N(C)C[C@@H]1Oc2ccc(NC(=O)Cc3ccccc3)cc2CC(=O)N([C@@H](C)CO)C[C@@H]1C | . | 20 | 6 | .
C(=N\Nc1nc2ccccc2[nH]1)/c1ccccc1 | 0 | . | 0 | 80
COCCSc1nnc(NC(=O)c2ccc3c(c2)OCO3)s1 | 47* | 1 | . | 38
COc1ccc(-c2cc(-c3ccccc3)c(C#N)c(S(C)=O)n2)cc1 (configuration not stated) | -26 | 85* | -1 | -68
C[C@H]1CN([C@@H](C)CO)S(=O)(=O)c2ccc(-c3cccnc3)cc2O[C@H]1CN(C)C(=O)C1CCC1 | . | -23 | 2 | .
CCC(=O)N1CC2(C1)[C@H](c1ccc(-c3cccc(F)c3)cc1)[C@H](CO)N2CC1CC1 | . | -6 | . | .
CCOC(=O)c1nn(-c2ccc(Cl)cc2)cc1O | ? | -16 | -2 | 101*
CC(=O)c1ccc(N/C=C\C(=O)c2ccc(C)cc2)cc1 | 66* | -9 | . | 93*
CCNC(=O)C[C@@H]1CC[C@H]2[C@@H](COc3ccc(NC(=O)Nc4c(C)noc4C)cc3C(=O)N2C)O1 | . | 3 | -1 | .
SMILES | Wnt act | PGC1a acetyl inh | Cneo AK release | MITF act
Nc1nc2c(-c3ccc(Br)cc3)nnn2c2ccccc12 | 43* | . | -3 | 40
Cc1nn(C)cc1/C=N/NC(=S)Nc1ccccc1 | 40* | -14 | -2 | .
CCNC(=O)[C@@H]1[C@@H](CO)[C@@H]2Cn3c(ccc(-c4ccncc4)c3=O)[C@@H]2N1Cc1ccccc1 | . | . | 2 | .
Cc1[nH]n(-c2cccc(Cl)c2)c(=O)c1-c1ccccc1 | 0 | -3 | 1 | .
C[C@H]1CN([C@@H](C)CO)C(=O)c2cccc(NS(C)(=O)=O)c2O[C@H]1CN(C)C(=O)Nc1ccc2c(c1)OCO2 | . | -6 | 114* | .
O=C1/C(=C\c2cccnc2)CCc2ccccc21 | -3 | -4 | -6 | 16
C[C@H]1CN([C@@H](C)CO)C(=O)Cc2cc(NC(=O)c3ccncc3)ccc2O[C@H]1CN(C)C(=O)Nc1ccccc1 | . | 9 | -3 | .
N/C(=N\OC(=O)CSc1ccccc1)c1ccc([N+](=O)[O-])cc1 | 39* | . | . | 25
Cc1ccc(C2C(C(=O)c3cccs3)=C(O)C(=O)N2c2ccc(S(N)(=O)=O)cc2)cc1 (configuration not stated) | -1 | 4 | . | 12
